Molecules are shown by their SMILES. Active and inactive are the calls of the source. The rule behind the calls is not given here.

Data set [1] addresses Protein smoothened (Mus musculus, UniProt P56726). Kind of data set: Inhibition of Smo-mediated Hh signalling pathway in mouse Shh Light2 cells by Gli-luciferase reporter gene assay. Format: cell-based. A digest of the protocol: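 Light II cells (NIH-3T3 stably carrying a Gli-responsive firefly luciferase reporter plus a Renilla luciferase vector), seeded in 96-well plates and treated. Firefly/Renilla activity in the lysates read by dual luciferase assay on a luminometer. IC50 is the mean ± SD of three separate experiments.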

Data set [2] is described as follows: Cytotoxicity against human KB cells. Format: toxicity, cell-based.
Data set [3] deals with Voltage-gated inwardly rectifying potassium channel KCNH2 (Homo sapiens, UniProt Q12809). Kind of data set: Inhibition of human ERG.
Data set [4] has as its system LS174T. In words: Inhibition of PGE2-stimulated TCF/LEF transactivation in human LS174T cells at 20 uM measured after 6 hrs by dual luciferase reporter gene assay. Format: cell-based. The gist of the method:
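LS174T cells stimulated with PGE2 and treated for 6 h, then lysed for dual luciferase reporter analysis of TCF/LEF activity. Mean ± SD.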
On the technique in general: In a reporter assay the amount or activity of a reporter protein is the signal.

The target of data set [5] is Protein smoothened (Homo sapiens) (UniProt Q99835). Kind of data set: Antagonist activity at wild-type Smo (unknown origin) expressed in mouse Shh Light2 cells assessed as suppression of Gli-mRNA expression measured after 36 hrs by dual luciferase reporter gene assay. Format: cell-based. The conditions noted are these: in the assay text read “Gli-luciferase activity” for “Gli-mRNA expression”. The gist of the method:
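Light II cells transfected with wild-type Smo plasmid to drive Gli-luciferase, exposed to compound for 36 h, then harvested for dual luciferase reporter assay. Mean ± SD.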

For data set [6], the system named is Medulloblastoma cell. Kind of data set: Antiproliferative activity against mouse medulloblastoma cells isolated from Ptch+/- p53-/- mouse measured after 72 hrs by MTS assay. Format: functional. The gist of the method: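 Medulloblastoma cells from Ptch+/-;p53-/- allografts in nude mice, minced and collagenase-digested, grown in Neurobasal A with B-27, EGF 20 ng/ml, bFGF 20 ng/ml, nonessential amino acids and N-acetyl cysteine 60 µg/ml. Seeded in 96-well plates, treated 72 h, viability read by MTS; mean ± SD.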
Background: Tetrazolium dyes change colour on reduction, which living cells bring about.

Data set [7] relates to HEK293. Kind of data set: Inhibition of TNF-alpha stimulated NFkappaB transactivation in HEK293 cells at 20 uM measured after 24 hrs by dual luciferase reporter gene assay. Format: cell-based. Conditions: Homo sapiens. The gist of the method: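 HEK293 cells stimulated with TNF-α and treated for 24 h, then lysed for dual luciferase reporter analysis of NF-κB activity. Mean ± SD.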

The target of data set [8] is Protein smoothened (Homo sapiens) (UniProt Q99835). Conditions: HEK293, 5 uM.
Data set [9] has the same target. Conditions: HEK293, 5 uM. The source holds these as a separate data set.
A short description of data set [10]: Cytotoxicity against mouse L1210 cells by MTT assay. The class given is functional, cell-based.

Sequence of Protein smoothened (Homo sapiens) (Q99835 whole entry): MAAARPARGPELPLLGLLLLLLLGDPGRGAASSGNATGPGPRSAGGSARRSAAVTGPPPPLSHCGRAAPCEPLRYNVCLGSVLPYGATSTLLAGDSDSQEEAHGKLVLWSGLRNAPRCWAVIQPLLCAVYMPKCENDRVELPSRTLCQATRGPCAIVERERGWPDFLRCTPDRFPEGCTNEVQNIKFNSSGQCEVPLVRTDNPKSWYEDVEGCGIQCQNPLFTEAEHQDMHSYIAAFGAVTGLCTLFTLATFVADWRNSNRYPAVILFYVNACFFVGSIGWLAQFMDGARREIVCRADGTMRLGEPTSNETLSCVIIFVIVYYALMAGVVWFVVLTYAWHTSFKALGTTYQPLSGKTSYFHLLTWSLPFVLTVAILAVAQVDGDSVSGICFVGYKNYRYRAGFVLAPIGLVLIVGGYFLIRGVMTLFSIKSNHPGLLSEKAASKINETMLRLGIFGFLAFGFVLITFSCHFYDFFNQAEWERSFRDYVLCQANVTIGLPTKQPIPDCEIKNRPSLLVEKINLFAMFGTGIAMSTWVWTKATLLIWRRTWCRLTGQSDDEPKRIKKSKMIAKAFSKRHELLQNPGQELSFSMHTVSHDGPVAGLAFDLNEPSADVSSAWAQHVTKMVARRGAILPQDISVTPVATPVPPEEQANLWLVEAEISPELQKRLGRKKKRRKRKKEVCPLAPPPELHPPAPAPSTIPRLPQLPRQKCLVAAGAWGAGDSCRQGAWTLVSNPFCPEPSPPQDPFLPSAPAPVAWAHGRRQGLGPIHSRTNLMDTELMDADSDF
Sequence of Voltage-gated inwardly rectifying potassium channel KCNH2 (Q12809 whole entry): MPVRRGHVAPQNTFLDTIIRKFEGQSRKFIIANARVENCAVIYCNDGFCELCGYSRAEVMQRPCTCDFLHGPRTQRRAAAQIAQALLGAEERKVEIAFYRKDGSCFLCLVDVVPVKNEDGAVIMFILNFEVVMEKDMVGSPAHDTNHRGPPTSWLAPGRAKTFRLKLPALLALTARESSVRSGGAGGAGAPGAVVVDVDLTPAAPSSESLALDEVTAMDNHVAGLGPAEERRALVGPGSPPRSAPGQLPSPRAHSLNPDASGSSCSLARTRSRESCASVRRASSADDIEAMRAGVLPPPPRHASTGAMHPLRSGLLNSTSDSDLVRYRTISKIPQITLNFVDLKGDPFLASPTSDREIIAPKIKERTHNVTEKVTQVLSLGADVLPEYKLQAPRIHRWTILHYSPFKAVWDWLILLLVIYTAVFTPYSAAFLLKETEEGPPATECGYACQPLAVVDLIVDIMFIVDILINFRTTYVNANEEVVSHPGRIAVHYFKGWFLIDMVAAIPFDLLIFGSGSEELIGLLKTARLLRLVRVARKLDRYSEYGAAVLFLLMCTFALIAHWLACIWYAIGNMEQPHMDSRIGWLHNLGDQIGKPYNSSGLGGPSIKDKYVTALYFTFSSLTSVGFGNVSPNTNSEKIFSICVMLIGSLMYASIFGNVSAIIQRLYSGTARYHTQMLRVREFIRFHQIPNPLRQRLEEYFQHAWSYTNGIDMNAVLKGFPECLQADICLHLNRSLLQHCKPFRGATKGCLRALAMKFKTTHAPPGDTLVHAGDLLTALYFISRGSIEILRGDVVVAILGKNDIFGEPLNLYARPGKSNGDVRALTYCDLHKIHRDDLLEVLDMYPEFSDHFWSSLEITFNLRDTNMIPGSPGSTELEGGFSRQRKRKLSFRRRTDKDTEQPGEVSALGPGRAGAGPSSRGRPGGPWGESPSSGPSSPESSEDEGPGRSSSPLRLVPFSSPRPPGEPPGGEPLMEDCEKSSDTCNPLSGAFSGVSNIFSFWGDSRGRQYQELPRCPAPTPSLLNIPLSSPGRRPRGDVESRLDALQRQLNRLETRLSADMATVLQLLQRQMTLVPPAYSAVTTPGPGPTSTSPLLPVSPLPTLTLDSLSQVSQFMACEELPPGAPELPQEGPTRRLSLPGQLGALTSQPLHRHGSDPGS
Sequence of Protein smoothened (P56726 whole entry): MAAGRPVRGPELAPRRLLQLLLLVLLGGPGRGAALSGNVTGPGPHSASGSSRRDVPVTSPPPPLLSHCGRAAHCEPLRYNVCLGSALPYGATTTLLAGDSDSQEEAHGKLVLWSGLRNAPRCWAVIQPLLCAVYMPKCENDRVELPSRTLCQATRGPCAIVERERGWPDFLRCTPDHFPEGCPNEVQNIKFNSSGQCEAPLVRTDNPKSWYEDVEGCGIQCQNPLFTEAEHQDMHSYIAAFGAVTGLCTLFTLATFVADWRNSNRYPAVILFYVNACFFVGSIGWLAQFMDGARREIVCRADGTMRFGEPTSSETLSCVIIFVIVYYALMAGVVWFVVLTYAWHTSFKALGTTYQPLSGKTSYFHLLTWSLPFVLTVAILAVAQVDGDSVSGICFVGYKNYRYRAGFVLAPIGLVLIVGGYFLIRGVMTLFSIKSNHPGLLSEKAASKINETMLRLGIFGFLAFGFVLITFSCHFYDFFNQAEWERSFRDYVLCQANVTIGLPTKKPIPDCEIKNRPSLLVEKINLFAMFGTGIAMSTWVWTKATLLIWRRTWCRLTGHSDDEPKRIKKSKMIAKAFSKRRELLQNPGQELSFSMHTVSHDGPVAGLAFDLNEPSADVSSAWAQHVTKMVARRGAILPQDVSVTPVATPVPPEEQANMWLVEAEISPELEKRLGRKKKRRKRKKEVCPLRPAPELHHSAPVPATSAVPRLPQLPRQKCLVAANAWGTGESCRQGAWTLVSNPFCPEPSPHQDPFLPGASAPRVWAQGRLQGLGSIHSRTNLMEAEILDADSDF

As for `C[C@H]1[C@@H](CC(=O)Nc2ccc(Cl)c(-c3ccccn3)c2)O[C@@H]2O[C@@]3(C)CC[C@H]4[C@H](C)CC[C@@H]1[C@@]24OO3`, the results for the IC50 in [1], in data set [2] and in [3] were 241 nM, 6610 nM and more than 15000 nM, respectively.

Consider `Cc1ccc2c(n1)[C@H]([C@@H](C)C(=O)Nc1cccc(-c3ccc(OC(F)(F)F)cc3)c1C)CC[C@H]2C`, for which, in data set [1], 1000 nM corresponded to half-maximal inhibition (IC50). Same read-out and setting: then `Cc1ccc2c(n1)[C@H]([C@@H](C)C(=O)Nc1ccc(Cl)c(-c3nc4ccccc4[nH]3)c1)CC[C@H]2C`, with 45.9 to 46 nM. As for `O=S(=O)(NCCNC/C=C/c1ccc(Br)cc1)c1cccc2cnccc12`, the inhibition entry in data set [4] was “Active”. In turn, `Cc1nc2c(s1)C[C@@H]1[C@H](C2)[C@H]([C@@H](C)C(=O)Nc2ccc(Cl)c(-c3ccccn3)c2)CC[C@H]1C` displayed an IC50 in [1] of more than 1000 nM. Same read-out and setting: the figure for `Cc1ccc2c(n1)[C@H]([C@@H](C)C(=O)Nc1ccc(Cl)c(-c3ccc(N4C[C@@H](C)O[C@@H](C)C4)cn3)c1)CC[C@H]2C` is more than 1000 nM. `CS(=O)(=O)c1ccc(C(=O)Nc2ccc(Cl)c(-c3ccccn3)c2)c(Cl)c1`: the inhibition result in data set [5] is “Dose-dependent effect”. The Activity result in data set [6] was “Dose-dependent effect”. For `Cc1ccc2c(n1)[C@H]([C@@H](C)C(=O)Nc1ccc(Cl)c(-c3nc4ccccc4s3)c1)CC[C@H]2C`, in data set [1], the midpoint of inhibition, the IC50, lay at 282 nM. For `C[C@@H]1CC[C@@H]([C@@H](C)C(=O)Nc2ccc(Cl)c(-c3ccccn3)c2)c2nc(CN3CCOCC3)ccc21`, the IC50 was 155 nM in [1], more than 20000 nM in [2] and 3310 nM in data set [3].

Regarding `C[C@@H]1CC[C@@H]([C@@H](C)C(=O)Nc2ccc(Cl)c(-c3ccccn3)c2)[C@H]2CC(=O)C=C[C@H]21`, the IC50 in data set [1] is more than 1000 nM.

As to `Cc1ccc(S(=O)(=O)/C=C/C#N)cc1`, the inhibition result in data set [7] is “Active”. Regarding `CC1=C2C[C@H]3[C@@H](CC=C4C[C@@H](O)CC[C@@]43C)[C@@H]2CC[C@]12O[C@@H]1C[C@H](C)CN[C@H]1[C@H]2C`, the inhibition entry in data set [8] and in data set [9] was “Active” each time. `Cc1ccc2c(n1)[C@H]([C@@H](C)C(=O)Nc1ccc(Cl)c(-c3nc4ccccc4o3)c1)CC[C@H]2C`: it took 243 nM to reach half-maximal inhibition in data set [1] (IC50).

In data set [1], `Cc1ccc2c(n1)[C@H]([C@@H](C)C(=O)Nc1ccc(Cl)c(-c3nc4ccc(OC(F)(F)F)cc4n3C)c1)CC[C@H]2C` came in with an IC50 of 52.6 nM. On the same count and under the same terms, the figure for `Cc1ccc2c(n1)[C@H]([C@@H](C)C(=O)Nc1ccc(Cl)c(-c3nnc(-c4ccnn4C)s3)c1)CC[C@H]2C` is 265 nM; for `C[C@@H]1CC[C@@H]([C@@H](C)C(=O)Nc2ccc(Cl)c(-c3ccccn3)c2)[C@H]2CC(O)CC[C@H]21` (stereo partly drawn) it is more than 1000 nM.

Turning to `CC(=O)Nc1nc2c(s1)C[C@@H]1[C@H](C2)[C@H]([C@@H](C)C(=O)Nc2ccc(Cl)c(-c3ccccn3)c2)CC[C@H]1C`, the IC50 in data set [1] is more than 1000 nM.

Compound `C[C@@H]1CC[C@@H]([C@@H](C)C(=O)Nc2ccc(Cl)c(-c3ccccn3)c2)C2=CC(=O)CC[C@H]21` displayed an IC50 in data set [1] of more than 1000 nM.

On to `Cc1ccc2c(n1)[C@H]([C@@H](C)C(=O)Nc1ccc(Cl)c(-c3ccccn3)c1)CC[C@H]2C`, for which the IC50 in data set [1] is 212 nM; in data set [2], 15000 nM; in data set [3], more than 15000 nM. In data set [1], `Cc1ccc2c(n1)[C@H]([C@@H](C)C(=O)Nc1ccc(Cl)c(-c3nc4cc(OC(F)(F)F)ccc4n3C)c1)CC[C@H]2C` yielded an IC50 of 84.5 nM.

Take `C[C@H]1[C@@H](O[C@@H](C#N)c2ccc(Br)cc2)O[C@@H]2O[C@@]3(C)CC[C@H]4[C@H](C)CC[C@@H]1[C@@]24OO3`: the IC50 in data set [10] is 10 nM.

`C[C@@H]1CC[C@@H]([C@@H](C)C(=O)Nc2ccc(Cl)c(-c3ccccn3)c2)[C@H]2Cc3c(cnn3-c3ccccc3)C[C@H]21` returned an IC50 in [1] of 327 nM. Take `C[C@@H]1CC[C@@H]([C@@H](C)C(=O)Nc2ccc(Cl)c(-c3ccccn3)c2)[C@H]2CC(=O)CC[C@H]21`: inhibition in [1] was half-maximal at 290 nM (IC50).

In data set [1], `C[C@@H]1CC[C@@H]2[C@]34OO[C@](C)(CC[C@@H]13)OC4O[C@]2(C)C(=O)Nc1ccc(Cl)c(-c2ccccn2)c1` (stereo partly drawn) came in with an IC50 of 180 nM.

Regarding `C[C@@H]1CC[C@@H]([C@@H](C)C(=O)Nc2ccc(Cl)c(-c3ccccn3)c2)[C@H]2Cc3c(c4ccccc4n3C)C[C@H]21`, 476 nM corresponded to half-maximal inhibition in [1] (IC50).

In [1], `COC(=O)[C@H](C)c1ccc(C)c2ccc(C(=O)Nc3ccc(Cl)c(-c4ccccn4)c3)nc12` returned an IC50 of 270 nM. Same read-out and setting: the figure for `C[C@H]1[C@@H](CC(=O)Nc2ccc(Cl)c(-c3ccccn3)c2)O[C@@H]2O[C@@]3(C)CC[C@H]4[C@H](C)CC[C@@H]1[C@@]24O3` is 184 nM; for `Cc1ccc2c(n1)[C@H]([C@@H](C)C(=O)Nc1ccc(Cl)c(-c3nc(C4CC4)no3)c1)CC[C@H]2C` it is 220 nM. `Cc1ccc2c(n1)[C@H]([C@@H](C)C(=O)Nc1ccc(Cl)c(-c3nnc(-c4ccnn4C)o3)c1)CC[C@H]2C`: in data set [1], the IC50 amounted to 588 nM. In data set [1], `Cc1ccc2c(n1)[C@H]([C@@H](C)C(=O)Nc1ccc(Cl)c(-c3noc(C)n3)c1)CC[C@H]2C` returned an IC50 of more than 1000 nM.

As usually defined, the IC50 is the concentration that inhibits the measured activity by half. Higher therefore signals weaker potency.
